Measured values published in ChEMBL document CHEMBL1177710, “Structure-based drug design and optimization of mannoside bacterial FimH antagonists” (J Med Chem, 2010).
pEC50, pKd: −log10 of the molar value. One block for each compound: values may come before it.

Legend:
Escherichia coli [1] = experiment: Inhibition of Escherichia coli FimH-mediated hemagglutinination of guinea pig red blood cells assessed as drug level required for > 90% inhibition of hemagglutinination
[2] = Displacement of 5(6)-FAM-mannoside from Escherichia coli FimH by fluorescence polarization assay
[3] = Binding affinity to Escherichia coli FimH by surface plasmon resonance assay
Escherichia coli [4] = experiment: Selectivity ratio of inhibition of Escherichia coli FimH-mediated hemagglutinination of guinea pig red blood cells to EC50 for Escherichia coli FimH
Escherichia coli [5] = experiment: Ratio of alpha-D-heptylmannoside to compound inhibitory activity against Escherichia coli FimH-mediated hemagglutinination of guinea pig red blood cells
[6] = Binding affinity to Escherichia coli FimH by fluorescence polarization assay
How it was run: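 Competitive fluorescence polarization/anisotropy assay. Compounds from 10 mM DMSO stocks were 2-fold serially diluted to 11 final concentrations of 0–10 μM, in duplicate plates. Mix: 200 nM FimH, 20 nM 5(6)-FAM-labelled mannoside tracer, 50 mM Tris, 100 mM NaCl, 1 mM EDTA, 5 μg BSA, 5 mM BME. Anisotropy was averaged over 100 readings/well and fitted to a one-site competition curve, with a mannoside positive control.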

SMILES: CC(=O)Nc1ccccc1O[C@H]1O[C@H](CO)[C@@H](O)[C@H](O)[C@@H]1O
Activity (Escherichia coli [1]): 125 µM

SMILES: OC[C@H]1O[C@H](Oc2ccc(Cl)cc2)[C@@H](O)[C@@H](O)[C@@H]1O
Activity (Escherichia coli [1]): 32 µM

SMILES: CNS(=O)(=O)c1ccccc1-c1ccc(O[C@H]2O[C@H](CO)[C@@H](O)[C@H](O)[C@@H]2O)cc1
Activity (Escherichia coli [1]): 4 µM

SMILES: COC(=O)c1cccc(-c2ccc(O[C@H]3O[C@H](CO)[C@@H](O)[C@H](O)[C@@H]3O)cc2)c1
pEC50 [2]: 7.28
Activity (Escherichia coli [1]): 1 µM

SMILES: Cc1ccc(O[C@H]2O[C@H](CO)[C@@H](O)[C@H](O)[C@@H]2O)cc1
Activity (Escherichia coli [1]): 8 µM

SMILES: OC[C@H]1O[C@H](OCc2ccccc2)[C@@H](O)[C@@H](O)[C@@H]1O
pEC50 [2]: 6.73

SMILES: N#Cc1ccc(O[C@H]2O[C@H](CO)[C@@H](O)[C@H](O)[C@@H]2O)cc1
Activity (Escherichia coli [1]): 30 µM

Activity (Escherichia coli [1]): 4 µM
SMILES: O=c1[nH]c2ccc(O[C@H]3O[C@H](CO)[C@@H](O)[C@H](O)[C@@H]3O)cc2o1

SMILES: CCCCO[C@H]1O[C@H](CO)[C@@H](O)[C@H](O)[C@@H]1O [BUTYLALPHAMAN]
pEC50 [2]: 6.61
Activity (Escherichia coli [1]): 125 µM
pKd [3]: 6.82

SMILES: OC[C@H]1O[C@H](Oc2ccccc2)[C@@H](O)[C@@H](O)[C@@H]1O
pEC50 [2]: 6.94
Activity (Escherichia coli [1]): 30 µM

SMILES: NC(=O)c1ccc(O[C@H]2O[C@H](CO)[C@@H](O)[C@H](O)[C@@H]2O)cc1
Activity (Escherichia coli [1]): 15 µM

Activity (Escherichia coli [1]): 8 µM
SMILES: O=C(c1ccccc1)c1cccc(O[C@H]2O[C@H](CO)[C@@H](O)[C@H](O)[C@@H]2O)c1

SMILES: O=C(NCCOCCNC(=O)c1cccc(-c2ccc(O[C@H]3O[C@H](CO)[C@@H](O)[C@H](O)[C@@H]3O)cc2)c1)c1cccc(-c2ccc(O[C@H]3O[C@H](CO)[C@@H](O)[C@H](O)[C@@H]3O)cc2)c1
Activity (Escherichia coli [1]): 0.75 µM

SMILES: CNS(=O)(=O)c1cccc(-c2ccc(O[C@H]3O[C@H](CO)[C@@H](O)[C@H](O)[C@@H]3O)cc2)c1
Activity (Escherichia coli [1]): 1 µM

SMILES: CC(=O)Nc1cccc(O[C@H]2O[C@H](CO)[C@@H](O)[C@H](O)[C@@H]2O)c1
pEC50 [2]: 6.80
Activity (Escherichia coli [1]): 12 µM

SMILES: CC(=O)Nc1ccc(O[C@H]2O[C@H](CO)[C@@H](O)[C@H](O)[C@@H]2O)cc1
pEC50 [2]: 6.91
Activity (Escherichia coli [1]): 8 µM

SMILES: NC(=O)c1cccc(O[C@H]2O[C@H](CO)[C@@H](O)[C@H](O)[C@@H]2O)c1
Activity (Escherichia coli [1]): 16 µM

SMILES: COC(=O)c1cc(C(=O)OC)cc(-c2ccc(O[C@H]3O[C@H](CO)[C@@H](O)[C@H](O)[C@@H]3O)cc2)c1
pEC50 [2]: 7.11
Activity (Escherichia coli [1]): 0.15 µM
Selectivity ratio (Escherichia coli [4]): 2

SMILES: OCc1cccc(-c2ccc(O[C@H]3O[C@H](CO)[C@@H](O)[C@H](O)[C@@H]3O)cc2)c1
Activity (Escherichia coli [1]): 3 µM

Activity (Escherichia coli [1]): 2 µM
SMILES: OC[C@H]1O[C@H](Oc2ccc(-c3cccnc3)cc2)[C@@H](O)[C@@H](O)[C@@H]1O

SMILES: OC[C@H]1O[C@H](Oc2ccccc2Cl)[C@@H](O)[C@@H](O)[C@@H]1O
Activity (Escherichia coli [1]): 4 µM

SMILES: CNC(=O)c1cccc(-c2ccc(O[C@H]3O[C@H](CO)[C@@H](O)[C@H](O)[C@@H]3O)cc2)c1
pEC50 [2]: 7.12
Activity (Escherichia coli [1]): 1 µM

SMILES: COC(=O)c1ccc(-c2ccc(O[C@H]3O[C@H](CO)[C@@H](O)[C@H](O)[C@@H]3O)cc2)cc1
pEC50 [2]: 7.23
Activity (Escherichia coli [1]): 4 µM

Activity (Escherichia coli [1]): 6 µM
SMILES: COC(=O)c1ccc(-c2cccc(O[C@H]3O[C@H](CO)[C@@H](O)[C@H](O)[C@@H]3O)c2)cc1

SMILES: N#Cc1ccccc1-c1ccc(O[C@H]2O[C@H](CO)[C@@H](O)[C@H](O)[C@@H]2O)cc1
Activity (Escherichia coli [1]): 2 µM

SMILES: COc1ccc(O[C@H]2O[C@H](CO)[C@@H](O)[C@H](O)[C@@H]2O)cc1
Activity (Escherichia coli [1]): 8 µM

SMILES: OCc1ccccc1-c1ccc(O[C@H]2O[C@H](CO)[C@@H](O)[C@H](O)[C@@H]2O)cc1
Activity (Escherichia coli [1]): 16 µM

SMILES: NC(=O)c1ccccc1-c1ccc(O[C@H]2O[C@H](CO)[C@@H](O)[C@H](O)[C@@H]2O)cc1
Activity (Escherichia coli [1]): 6 µM

SMILES: COc1cccc(-c2ccc(O[C@H]3O[C@H](CO)[C@@H](O)[C@H](O)[C@@H]3O)cc2)c1
Activity (Escherichia coli [1]): 1.5 µM

SMILES: N#Cc1ccccc1O[C@H]1O[C@H](CO)[C@@H](O)[C@H](O)[C@@H]1O
Activity (Escherichia coli [1]): 6 µM

SMILES: O=C(NCCOCCOCCNC(=O)c1cccc(-c2ccc(O[C@H]3O[C@H](CO)[C@@H](O)[C@H](O)[C@@H]3O)cc2)c1)c1cccc(-c2ccc(O[C@H]3O[C@H](CO)[C@@H](O)[C@H](O)[C@@H]3O)cc2)c1
Ratio (Escherichia coli [5]): 8

SMILES: NC(=O)c1cccc(-c2ccc(O[C@H]3O[C@H](CO)[C@@H](O)[C@H](O)[C@@H]3O)cc2)c1
pEC50 [2]: 7.11
Activity (Escherichia coli [1]): 2 µM

SMILES: O=[N+]([O-])c1cccc(O[C@H]2O[C@H](CO)[C@@H](O)[C@H](O)[C@@H]2O)c1
Activity (Escherichia coli [1]): 16 µM

SMILES: CC(=O)Nc1cccc(-c2ccc(O[C@H]3O[C@H](CO)[C@@H](O)[C@H](O)[C@@H]3O)cc2)c1
pEC50 [2]: 7.15
Activity (Escherichia coli [1]): 2 µM

SMILES: O=C(O)c1cc(C(=O)NCCCCO[C@H]2O[C@H](CO)[C@@H](O)[C@H](O)[C@@H]2O)cc(-c2c3ccc(=O)cc-3oc3cc(O)ccc23)c1
Activity (Escherichia coli [1]): 125 µM
pKd [6]: 6.77

Activity (Escherichia coli [1]): 2 µM
SMILES: OC[C@H]1O[C@H](Oc2ccc(-c3ccncc3)cc2)[C@@H](O)[C@@H](O)[C@@H]1O

Activity (Escherichia coli [1]): 2 µM
SMILES: COC(=O)c1cc2ccc(O[C@H]3O[C@H](CO)[C@@H](O)[C@H](O)[C@@H]3O)cc2s1

Activity (Escherichia coli [1]): 8 µM
SMILES: O=C1Cc2cc(O[C@H]3O[C@H](CO)[C@@H](O)[C@H](O)[C@@H]3O)ccc2O1

SMILES: CS(=O)(=O)Nc1cccc(-c2ccc(O[C@H]3O[C@H](CO)[C@@H](O)[C@H](O)[C@@H]3O)cc2)c1
pEC50 [2]: 7.01
Activity (Escherichia coli [1]): 2 µM

SMILES: O=[N+]([O-])c1ccc(-c2ccc(O[C@H]3O[C@H](CO)[C@@H](O)[C@H](O)[C@@H]3O)cc2)cc1
Activity (Escherichia coli [1]): 2 µM

SMILES: N#Cc1ccc(-c2ccc(O[C@H]3O[C@H](CO)[C@@H](O)[C@H](O)[C@@H]3O)cc2)cc1
Activity (Escherichia coli [1]): 8 µM

Activity (Escherichia coli [1]): 6 µM
SMILES: OC[C@H]1O[C@H](Oc2ccc3ccccc3c2)[C@@H](O)[C@@H](O)[C@@H]1O

SMILES: O=C(O)c1cccc(-c2ccc(O[C@H]3O[C@H](CO)[C@@H](O)[C@H](O)[C@@H]3O)cc2)c1
pEC50 [2]: 7.00
Activity (Escherichia coli [1]): 4 µM

SMILES: N#Cc1cccc(-c2ccc(O[C@H]3O[C@H](CO)[C@@H](O)[C@H](O)[C@@H]3O)cc2)c1
Activity (Escherichia coli [1]): 1 µM

SMILES: N#Cc1cccc(O[C@H]2O[C@H](CO)[C@@H](O)[C@H](O)[C@@H]2O)c1
pEC50 [2]: 6.79
Activity (Escherichia coli [1]): 23 µM

SMILES: CC(=O)Oc1cccc(O[C@H]2O[C@H](CO)[C@@H](O)[C@H](O)[C@@H]2O)c1
Activity (Escherichia coli [1]): 16 µM

SMILES: O=C(O)c1cccc(O[C@H]2O[C@H](CO)[C@@H](O)[C@H](O)[C@@H]2O)c1
Activity (Escherichia coli [1]): 60 µM

SMILES: COC(=O)Cc1ccc(O[C@H]2O[C@H](CO)[C@@H](O)[C@H](O)[C@@H]2O)cc1
Activity (Escherichia coli [1]): 30 µM

SMILES: OC[C@H]1O[C@H](Oc2ccc(-c3ccccc3O)cc2)[C@@H](O)[C@@H](O)[C@@H]1O
Activity (Escherichia coli [1]): 8 µM

SMILES: O=[N+]([O-])c1ccc(O[C@H]2O[C@H](CO)[C@@H](O)[C@H](O)[C@@H]2O)cc1
Activity (Escherichia coli [1]): 31 µM

SMILES: COC(=O)c1cc(O[C@H]2O[C@H](CO)[C@@H](O)[C@H](O)[C@@H]2O)cc(C(=O)OC)c1
pEC50 [2]: 7.04
Activity (Escherichia coli [1]): 2 µM

SMILES: OCc1ccc(-c2ccc(O[C@H]3O[C@H](CO)[C@@H](O)[C@H](O)[C@@H]3O)cc2)cc1
Activity (Escherichia coli [1]): 6 µM

SMILES: CNC(=O)c1cc(C(=O)NC)cc(-c2ccc(O[C@H]3O[C@H](CO)[C@@H](O)[C@H](O)[C@@H]3O)cc2)c1
pEC50 [2]: 7.06
Activity (Escherichia coli [1]): 0.37 µM
Selectivity ratio (Escherichia coli [4]): 4

SMILES: COC(=O)c1ccc(O[C@H]2O[C@H](CO)[C@@H](O)[C@H](O)[C@@H]2O)cc1
pEC50 [2]: 7.19
Activity (Escherichia coli [1]): 8 µM

SMILES: CS(=O)(=O)Nc1ccccc1-c1ccc(O[C@H]2O[C@H](CO)[C@@H](O)[C@H](O)[C@@H]2O)cc1
Activity (Escherichia coli [1]): 12 µM

SMILES: COC(=O)c1cccc(O[C@H]2O[C@H](CO)[C@@H](O)[C@H](O)[C@@H]2O)c1
pEC50 [2]: 7.08
Activity (Escherichia coli [1]): 6 µM

SMILES: OC[C@H]1O[C@H](Oc2ccc(-c3cccc(O)c3)cc2)[C@@H](O)[C@@H](O)[C@@H]1O
Activity (Escherichia coli [1]): 4 µM

SMILES: O=C(O)c1cc(C(=O)O)cc(-c2ccc(O[C@H]3O[C@H](CO)[C@@H](O)[C@H](O)[C@@H]3O)cc2)c1
Activity (Escherichia coli [1]): 2 µM

SMILES: CCCCCCCO[C@H]1O[C@H](CO)[C@@H](O)[C@H](O)[C@@H]1O
pEC50 [2]: 7.05
Activity (Escherichia coli [1]): 15 µM
pKd [3]: 8.30

SMILES: OC[C@H]1O[C@H](Oc2cccc(Cl)c2)[C@@H](O)[C@@H](O)[C@@H]1O
Activity (Escherichia coli [1]): 8 µM

Activity (Escherichia coli [1]): 2 µM
SMILES: COC(=O)c1cc2cc(O[C@H]3O[C@H](CO)[C@@H](O)[C@H](O)[C@@H]3O)ccc2s1
